The values that follow come from ChEMBL document CHEMBL1135419, “Molecular docking and high-throughput screening for novel inhibitors of protein tyrosine phosphatase-1B” (J Med Chem, 2002).

The target in this assay is T1, Tyrosine-protein phosphatase non-receptor type 1 (Homo sapiens, UniProt P18031).
T1 sequence (P18031 whole entry): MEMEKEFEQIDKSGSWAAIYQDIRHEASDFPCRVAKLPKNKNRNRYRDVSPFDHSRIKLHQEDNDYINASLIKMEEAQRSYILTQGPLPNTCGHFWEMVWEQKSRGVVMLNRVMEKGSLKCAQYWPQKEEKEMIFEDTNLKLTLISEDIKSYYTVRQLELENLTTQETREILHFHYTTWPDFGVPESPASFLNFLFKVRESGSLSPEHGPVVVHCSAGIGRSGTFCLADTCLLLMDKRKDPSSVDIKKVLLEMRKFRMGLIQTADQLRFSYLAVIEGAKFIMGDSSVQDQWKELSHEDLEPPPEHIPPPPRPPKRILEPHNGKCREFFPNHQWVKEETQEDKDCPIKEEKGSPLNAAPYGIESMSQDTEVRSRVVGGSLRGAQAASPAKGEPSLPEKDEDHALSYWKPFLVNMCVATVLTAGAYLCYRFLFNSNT
Nature of the assay: Inhibition of human Protein-tyrosine phosphatase 1B (PTP1B) dephosphorylation of insulin receptor peptide. Summed up: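 Human recombinant PTP1B (residues 1-322) with 50 µM phosphopeptide substrate, room temperature, stopped with malachite green reagent, absorbance read at 620 nm. Docking-set assay: 1 nM enzyme in 25 mM HEPES pH 7.4, 125 mM NaCl, 1 mM EDTA, 10% glycerol, 10 mM DTT, no albumin, 10 min, DMSO below 10%, triplicates. HTS assay: 0.9 nM enzyme, pH 7.0, 0.03% BSA, 60 min.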
As for `CC1=NN(c2cccc(Cl)c2)C(=O)/C1=C\c1ccc(-c2ccc(C(=O)O)c(Cl)c2)o1`, the IC50 was 19.3 µM.
Consider `O=C(O)c1ccc(/C=C2/SC(=S)N(Cc3ccccc3)C2=O)cc1`, for which inhibition was half-maximal at 21.6 µM (IC50).
Under `O=C(Nc1ccccc1)Nc1cc(-c2ccc(Cl)cc2)nn1-c1ccccc1` stands 12 µM.
The figure for `O=C(O)c1ccc(N2C(=O)/C(=C\C=C\c3ccccc3)SC2=S)cc1` is 4.4 µM; for `O=C(Nc1ccc(O)cc1)/C(=C/c1c[nH]c2ccccc12)NC(=O)c1ccccc1` it is 21.5 µM; for `O=C1NC(=O)C(=Cc2ccc(Sc3nc4ccc([N+](=O)[O-])cc4s3)c([N+](=O)[O-])c2)C(=O)N1` it is 4.1 µM.
The figure for `O=C(O)c1ccc(-c2ccc(/C=C3/S/C(=N\c4ccccc4)N(c4ccccc4)C3=O)o2)cc1O` is 9 µM; for `CSc1[nH]nc(NC(=O)c2ccc(Cl)c(Cl)c2)c1S(=O)(=O)c1ccc(Cl)cc1` it is 63.9 µM; for `CCOc1cc(/C=C2/N=C(c3ccc4c(c3)OCO4)OC2=O)cc(Cl)c1OC(C)=O` it is 35 µM.
`COC(=O)c1ccc2nc(NC(=O)COC(=O)c3ccc(Br)o3)sc2c1` came in with an IC50 of 34.4 µM.
Under `Oc1cccc(-c2nc(-c3ccc(-c4ccccc4)cc3)c(-c3ccc(-c4ccccc4)cc3)[nH]2)c1` stands 8.6 µM.
